The text below walks through data of PubChem BioAssay.

Calls of active or inactive are those of the source.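 How the source made its calls, unless noted: active means growth inhibition above 25% in both replicates, a cutoff set 3 SD above the mean; inconclusive means above 25% in only one replicate; inactive means the rest.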

A short description of the first test: S. cerevisiae growth inhibition in permissive medium (OD615), pilot counter-assay for S. cerevisiae lifespan shortening project, permissive growth control (AID 705). The following applies: OD615, 24 h, at 10 µM, stronger effect = higher value. The essentials: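 System: S. cerevisiae with engineered DeaD lifespan system / Measured by: absorbance (optical density) at 615 nm / Read-out: reduction in yeast growth (OD615) / Times: 4 h cell pre-growth, 24 h exposure at 30 °C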
On to `Cn1c(Cn2c(=O)sc3ccccc32)nnc1SCC(=O)NCc1ccco1`, for which the growth inhibition is 0.17% (inactive).

For `CCOC(=O)N1CCN(C(=O)c2ccccc2NC(=O)COc2ccccc2C)CC1`, the growth inhibition was -9.27% (inactive).

Consider `CCCCS(=O)(=O)/C=C\C=C/S(=O)(=O)CCCC`, for which the growth inhibition was 14.9% (inactive).

Consider `CC(=O)Oc1c2occc2cc2ccc(=O)oc12`, for which the growth inhibition is -10.4% (inactive).

Regarding `COc1ccc(Br)cc1C1CC(=O)N2CN(Cc3ccccc3)CSC2=C1C#N` (stereo not given), the growth inhibition is 4.47% (inactive).

For `Cc1nn(-c2ccccc2)c2c1C(c1ccccc1)C(C#N)=C(N)O2` (stereo not given), the growth inhibition was -13.1% (inactive).

Turning to `COc1ccc2cc(CCNC(=O)C3CCCC3)c(=O)[nH]c2c1`, the growth inhibition was -6.89% (inactive).

For the compound `COc1ccc2nc(NC(=O)C3COc4ccccc4O3)sc2c1` (stereo not given), the growth inhibition was -5.73% (inactive).

Turning to `O=C(CSCC(=O)N1CCOCC1)Nc1nc(-c2ccc3c(c2)OCO3)cs1`, the growth inhibition is -15% (inactive).

As for `COC(=O)c1c(C(=O)OC)c2n(c1C)Cc1ccccc1C2`, the growth inhibition is -4.47% (inactive).

Regarding `CC(=O)Nn1cc2c(=O)n(C)c(=O)n(C)c2c1`, the growth inhibition was -5.47% (inactive).

For the compound `O=C(NCCc1ccccc1)c1ccc(Br)o1`, the growth inhibition was -7.62% (inactive).

For the compound `O=C(O)CN(Cc1ccco1)S(=O)(=O)c1ccccc1`, the growth inhibition was -15.2% (inactive).

Consider `CC1CN(CCC(=O)Nc2ccc3c(c2)CCC3)CC(C)O1` (stereo not given), for which the growth inhibition was -3.75% (inactive).

In the case of `Cc1cc(C)n2nc(SCC(=O)Nc3ccc(F)cc3)nc2n1`, the growth inhibition is -11.7% (inactive).

On to `COCCNC(=O)CN(c1cc(C(F)(F)F)ccc1Cl)S(C)(=O)=O`, for which the growth inhibition is -2.77% (inactive).

Regarding `CCN(CC)S(=O)(=O)c1cc(C(=O)Nc2ccc(Cl)cn2)ccc1C`, the growth inhibition is -5.56% (inactive).

For `O=C(CCNS(=O)(=O)c1cccc2nsnc12)NCCc1ccccc1`, the growth inhibition was 3.27% (inactive).

As for `Clc1ccccc1CSc1nnc(-c2cccnc2)n1Cc1ccco1`, the growth inhibition was 2.38% (inactive).

Take `COc1ccc(-c2nnc(SCC(=O)NC(C)c3ccccc3)o2)cc1OC` (stereo not given): the growth inhibition was -1.92% (inactive).

As to `O=c1c2ccccc2ncn1-c1ccc2c(c1)OCCO2`, the growth inhibition was -2.29% (inactive).

On to `CC(=O)Nc1ccc(NC2(C)C(=O)c3ccccc3C2=O)cc1`, for which the growth inhibition is -0.27% (inactive).

On to `C=CCNC(=O)COc1ccc(Br)cc1Cl`, for which the growth inhibition is -15.7% (inactive).

For `COc1ccccc1N1CCN(Cc2cc(Br)c(O)c3ncccc23)CC1`, the growth inhibition is 96.8% (active).

`O=C(CNC(=O)c1cnccn1)Nc1ccc(F)c(F)c1F`: the growth inhibition is -8.69% (inactive).

For the compound `CCCC(=O)c1ccc(N2CCOCC2)c(F)c1`, the growth inhibition is -7.96% (inactive).

Turning to `O=C(NCc1ccc(Cl)c(Cl)c1)c1ccco1`, the growth inhibition was -5.02% (inactive).

With `O=C(NCC1CCCO1)C1CC(=O)N(c2ccc(F)c(Cl)c2)C1` (stereo not given), the growth inhibition was -7.27% (inactive).

On to `COC(=O)CCC(=O)Nc1ccc(NC(=O)CCC(=O)OC)cc1`, for which the growth inhibition was -0.195% (inactive).

Turning to `CCc1c(C)nc2[nH]nc(-c3ccccc3)n2c1=O`, the growth inhibition is -20.2% (inactive).

On to `COC(=O)C1=CN(CC2CCCO2)C=C(C(=O)OC)C1c1ccsc1` (stereo not given), for which the growth inhibition is -22.4% (inactive).

In the case of `COc1cccc(-n2c(Cc3cc(=O)[nH]c(=O)[nH]3)nnc2SCC(=O)N2CCCCC2)c1`, the growth inhibition was -2.5% (inactive).

For `CCOc1ccc(N(CC(=O)Nc2nccs2)S(=O)(=O)c2c(C)noc2C)cc1`, the growth inhibition is -3.78% (inactive).

On to `CC(Oc1ccc(Cl)cc1Cl)C(=O)NCCN1CCOCC1` (stereo not given), for which the growth inhibition is -8.7% (inactive).

For `Nc1nonc1C(=O)NCCc1ccccc1`, the growth inhibition was -6.66% (inactive).

For the compound `CCCCn1c(CN2CCN(C(=O)c3ccco3)CC2)nc2c1c(=O)n(C)c(=O)n2C`, the growth inhibition is -3.45% (inactive).

Regarding `COc1ccc(CCNC(=O)CCNS(=O)(=O)c2cccc3nsnc23)cc1OC`, the growth inhibition is -2.13% (inactive).

As for `CC(=O)Nc1cc2c(cc1C(=O)c1ccccc1)OCCO2`, the growth inhibition is -3.76% (inactive).

In the case of `Cc1cc(C)c2c3c(c(-c4ccccc4)n2n1)c(=O)n(C)c(=O)n3C`, the growth inhibition was -9.68% (inactive).

Consider `CCOC(=O)NC(Nc1cc(C)ccn1)(C(F)(F)F)C(F)(F)F`, for which the growth inhibition was 0.885% (inactive).

The next test in a line: S. cerevisiae growth inhibition in restrictive medium, OD615, pilot screen, restrictive growth control, yeast lifespan reduction project (AID 706;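 active means growth inhibition above a set limit, 3 SD over mean compound inhibition, in both replicates, cut at about 43% in these data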;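 further: modified DeaD lifespan yeast strain shifted to restrictive glucose medium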). The following applies: OD615, 48 h, at 10 µM, stronger effect = higher value. The essentials:
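System: Engineered S. cerevisiae DeaD strain | Buffer or medium: Glucose-based CSMM-D restrictive medium | Schedule: 4 h pre-incubation, 48 h exposure at 30 °C | Technique: Optical density at 615 nm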
For the compound `Cn1c(Cn2c(=O)sc3ccccc32)nnc1SCC(=O)NCc1ccco1`, the growth inhibition was 8.09% (inactive).

On to `CCOC(=O)N1CCN(C(=O)c2ccccc2NC(=O)COc2ccccc2C)CC1`, for which the growth inhibition is 3.48% (inactive).

Regarding `CCCCS(=O)(=O)/C=C\C=C/S(=O)(=O)CCCC`, the growth inhibition was 60% (active).

Take `CC(=O)Oc1c2occc2cc2ccc(=O)oc12`: the growth inhibition is -1.74% (inactive).

Consider `COc1ccc(Br)cc1C1CC(=O)N2CN(Cc3ccccc3)CSC2=C1C#N` (stereo not given), for which the growth inhibition was 12.8% (inactive).

On to `Cc1nn(-c2ccccc2)c2c1C(c1ccccc1)C(C#N)=C(N)O2` (stereo not given), for which the growth inhibition is -12.2% (inactive).

Consider `COc1ccc2cc(CCNC(=O)C3CCCC3)c(=O)[nH]c2c1`, for which the growth inhibition was -9.8% (inactive).

`COc1ccc2nc(NC(=O)C3COc4ccccc4O3)sc2c1` (stereo not given): the growth inhibition was -9.21% (inactive).

`O=C(CSCC(=O)N1CCOCC1)Nc1nc(-c2ccc3c(c2)OCO3)cs1`: the growth inhibition was -3.92% (inactive).

Take `COC(=O)c1c(C(=O)OC)c2n(c1C)Cc1ccccc1C2`: the growth inhibition is -1.14% (inactive).

On to `CC(=O)Nn1cc2c(=O)n(C)c(=O)n(C)c2c1`, for which the growth inhibition is 1.6% (inactive).

For the compound `O=C(NCCc1ccccc1)c1ccc(Br)o1`, the growth inhibition was 1.48% (inactive).

As to `O=C(O)CN(Cc1ccco1)S(=O)(=O)c1ccccc1`, the growth inhibition was -13% (inactive).

Regarding `CC1CN(CCC(=O)Nc2ccc3c(c2)CCC3)CC(C)O1` (stereo not given), the growth inhibition was -3.82% (inactive).

Take `Cc1cc(C)n2nc(SCC(=O)Nc3ccc(F)cc3)nc2n1`: the growth inhibition is -10.9% (inactive).

Consider `COCCNC(=O)CN(c1cc(C(F)(F)F)ccc1Cl)S(C)(=O)=O`, for which the growth inhibition was 1.25% (inactive).

For `CCN(CC)S(=O)(=O)c1cc(C(=O)Nc2ccc(Cl)cn2)ccc1C`, the growth inhibition was -11.5% (inactive).

Consider `O=C(CCNS(=O)(=O)c1cccc2nsnc12)NCCc1ccccc1`, for which the growth inhibition was -1.99% (inactive).

Take `Clc1ccccc1CSc1nnc(-c2cccnc2)n1Cc1ccco1`: the growth inhibition was 23.5% (inactive).

As for `COc1ccc(-c2nnc(SCC(=O)NC(C)c3ccccc3)o2)cc1OC` (stereo not given), the growth inhibition is -14.2% (inactive).

As for `O=c1c2ccccc2ncn1-c1ccc2c(c1)OCCO2`, the growth inhibition is -19.6% (inactive).

For `CC(=O)Nc1ccc(NC2(C)C(=O)c3ccccc3C2=O)cc1`, the growth inhibition was -3.77% (inactive).

For the compound `C=CCNC(=O)COc1ccc(Br)cc1Cl`, the growth inhibition was -6.88% (inactive).

For the compound `COc1ccccc1N1CCN(Cc2cc(Br)c(O)c3ncccc23)CC1`, the growth inhibition is 98.6% (active).

Consider `O=C(CNC(=O)c1cnccn1)Nc1ccc(F)c(F)c1F`, for which the growth inhibition was 2.7% (inactive).

Take `CCCC(=O)c1ccc(N2CCOCC2)c(F)c1`: the growth inhibition is -9.48% (inactive).

In the case of `O=C(NCc1ccc(Cl)c(Cl)c1)c1ccco1`, the growth inhibition was -2.23% (inactive).

As to `O=C(NCC1CCCO1)C1CC(=O)N(c2ccc(F)c(Cl)c2)C1` (stereo not given), the growth inhibition was -1.83% (inactive).

For the compound `COC(=O)CCC(=O)Nc1ccc(NC(=O)CCC(=O)OC)cc1`, the growth inhibition was 0.195% (inactive).

With `CCc1c(C)nc2[nH]nc(-c3ccccc3)n2c1=O`, the growth inhibition is -10.2% (inactive).

As to `COC(=O)C1=CN(CC2CCCO2)C=C(C(=O)OC)C1c1ccsc1` (stereo not given), the growth inhibition is -3.27% (inactive).

In the case of `COc1cccc(-n2c(Cc3cc(=O)[nH]c(=O)[nH]3)nnc2SCC(=O)N2CCCCC2)c1`, the growth inhibition is -0.925% (inactive).

On to `CCOc1ccc(N(CC(=O)Nc2nccs2)S(=O)(=O)c2c(C)noc2C)cc1`, for which the growth inhibition is 5.32% (inactive).

On to `CC(Oc1ccc(Cl)cc1Cl)C(=O)NCCN1CCOCC1` (stereo not given), for which the growth inhibition is 4.87% (inactive).

On to `Nc1nonc1C(=O)NCCc1ccccc1`, for which the growth inhibition is 6.3% (inactive).

For `CCCCn1c(CN2CCN(C(=O)c3ccco3)CC2)nc2c1c(=O)n(C)c(=O)n2C`, the growth inhibition is -7.47% (inactive).

For the compound `COc1ccc(CCNC(=O)CCNS(=O)(=O)c2cccc3nsnc23)cc1OC`, the growth inhibition is -8.7% (inactive).

As for `CC(=O)Nc1cc2c(cc1C(=O)c1ccccc1)OCCO2`, the growth inhibition is 7.87% (inactive).

For the compound `Cc1cc(C)c2c3c(c(-c4ccccc4)n2n1)c(=O)n(C)c(=O)n3C`, the growth inhibition was -1.79% (inactive).

Take `CCOC(=O)NC(Nc1cc(C)ccn1)(C(F)(F)F)C(F)(F)F`: the growth inhibition was -3.62% (inactive).
